Assay results from publication PMC6315297 (AIDS (London, England), 2013).
Peptide text beside a SMILES is read from it.

Molecular target: HLA-A*68:02 (Homo sapiens, UniProt P04439, A269V/D140Y/D185E/E176V/E277Q/E87N/F33Y/G231S/I121R/I166T/I218V/L180W/L300P/L318F/N151K/P208A/P217A/Q86R/R138H/R169H/S129P/T345S/V36M)
Test: HLA peptide binding assay
In short: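 Recombinant biotinylated HLA-A*68:02 heavy chain diluted to 2 nM in a mix of 30 nM β2m and peptide, folded 48 h at 18°C. Folded complexes detected by AlphaScreen with streptavidin donor beads and acceptor beads carrying the conformation-dependent anti-HLA-I antibody W6/32. Beads at final 5 μg/mL, incubated overnight at 18°C. Plates equilibrated to reader temperature 1 h before reading.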

CC(C)[C@H](NC(=O)[C@H](Cc1ccc(O)cc1)NC(=O)[C@H](Cc1ccccc1)NC(=O)[C@@H](NC(=O)[C@@H](N)CCC(=O)O)[C@@H](C)O)C(=O)N[C@@H](CC(=O)O)C(=O)NCC(=O)N[C@@H](C)C(=O)O [ETFYVDGA] (H-ETFYVDGA-OH)
Kd: 2 nM
